Test results: paper PMC10962891 (Hepatology Communications, 2024)
“Also recorded” adds a separate entry of the source. Each block holds one compound with its values, some of them ahead of it.

Key:
human FXRα2 = target: T1, human FXRα2 (Homo sapiens, UniProt Q96RI1); assay: FXR luciferase reporter assay in 293T cells transfected with FXRα2; format: cell-based; conditions: for EC50: read-out: EC50 for FXR (cell-based reporter assay, composite EC50), second column entry, 293T cells expressing FXRα2, RXRα, ASBT, repeated thrice for L-TyrCDCA only
T1 sequence (Q96RI1 1-472 isoform Q96RI1-2): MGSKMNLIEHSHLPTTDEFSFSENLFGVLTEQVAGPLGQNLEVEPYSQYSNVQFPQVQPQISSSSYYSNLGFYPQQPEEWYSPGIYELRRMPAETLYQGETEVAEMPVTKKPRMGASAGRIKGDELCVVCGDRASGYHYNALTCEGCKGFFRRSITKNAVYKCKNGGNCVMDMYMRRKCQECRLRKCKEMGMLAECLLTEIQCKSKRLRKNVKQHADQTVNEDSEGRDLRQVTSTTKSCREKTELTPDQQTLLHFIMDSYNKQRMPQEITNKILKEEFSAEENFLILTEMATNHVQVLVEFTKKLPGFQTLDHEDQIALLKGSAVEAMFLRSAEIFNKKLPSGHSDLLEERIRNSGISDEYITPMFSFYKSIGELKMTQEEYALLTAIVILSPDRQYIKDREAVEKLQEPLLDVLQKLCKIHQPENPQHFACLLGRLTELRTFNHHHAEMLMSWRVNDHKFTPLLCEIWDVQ
T1 sequence (P19793 1-462 partner): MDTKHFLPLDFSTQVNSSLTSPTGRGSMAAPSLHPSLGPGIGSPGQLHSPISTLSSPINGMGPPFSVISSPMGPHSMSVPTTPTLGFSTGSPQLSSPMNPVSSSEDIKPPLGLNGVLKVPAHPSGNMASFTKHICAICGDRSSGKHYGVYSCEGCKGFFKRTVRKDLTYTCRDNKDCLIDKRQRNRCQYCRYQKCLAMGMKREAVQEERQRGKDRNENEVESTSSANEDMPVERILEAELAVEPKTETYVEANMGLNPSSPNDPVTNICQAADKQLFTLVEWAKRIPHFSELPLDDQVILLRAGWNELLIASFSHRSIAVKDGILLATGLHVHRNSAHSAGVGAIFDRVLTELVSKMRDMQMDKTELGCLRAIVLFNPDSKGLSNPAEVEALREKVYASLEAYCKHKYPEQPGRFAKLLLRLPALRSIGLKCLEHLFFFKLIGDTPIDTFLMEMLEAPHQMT
Summary of the method: (§1)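 293T cells (70–80% confluent) were co-transfected by lipofection with FXRα2 or FXRα4 (10 ng), RXRα (2 ng), an Shp-element firefly reporter (5 ng), Renilla pRL-TK (2 ng), ASBT or NTCP (0 or 1 ng) and GFP filler to 100 ng. After 24 h, cells received 0.1% DMSO, a 10 µM positive control, or test compounds in serum-free medium for 24 h. Firefly:Renilla ratios were set relative to DMSO; quadruplicates, 3 independent runs.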

human TGR5 [1] = target: T2, human TGR5 (Homo sapiens, UniProt Q8TDU6); assay: cell-based
T2 sequence (Q8TDU6 1-330): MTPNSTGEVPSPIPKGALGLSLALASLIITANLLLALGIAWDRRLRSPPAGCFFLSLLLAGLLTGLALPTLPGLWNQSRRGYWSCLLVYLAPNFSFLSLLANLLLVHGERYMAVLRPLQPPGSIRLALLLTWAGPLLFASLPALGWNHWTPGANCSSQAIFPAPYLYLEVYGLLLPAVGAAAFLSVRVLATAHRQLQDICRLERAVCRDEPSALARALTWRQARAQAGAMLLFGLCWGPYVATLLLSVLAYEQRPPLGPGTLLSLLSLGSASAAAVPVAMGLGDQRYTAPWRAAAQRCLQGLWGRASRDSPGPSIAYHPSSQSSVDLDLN

[2] = mice, considerable dose; cited from earlier work
microbial composition = conditions: initial tests; cited from earlier work
human FXRα4 = target: T3, human FXRα4 (Homo sapiens, UniProt Q96RI1); assay: FXR luciferase reporter assay in 293T cells transfected with FXRα4; format: cell-based; conditions: 10 µM, cells overexpressing FXRα4, independent of bile salt importer
T3 sequence (Q96RI1 1-482 isoform Q96RI1-4): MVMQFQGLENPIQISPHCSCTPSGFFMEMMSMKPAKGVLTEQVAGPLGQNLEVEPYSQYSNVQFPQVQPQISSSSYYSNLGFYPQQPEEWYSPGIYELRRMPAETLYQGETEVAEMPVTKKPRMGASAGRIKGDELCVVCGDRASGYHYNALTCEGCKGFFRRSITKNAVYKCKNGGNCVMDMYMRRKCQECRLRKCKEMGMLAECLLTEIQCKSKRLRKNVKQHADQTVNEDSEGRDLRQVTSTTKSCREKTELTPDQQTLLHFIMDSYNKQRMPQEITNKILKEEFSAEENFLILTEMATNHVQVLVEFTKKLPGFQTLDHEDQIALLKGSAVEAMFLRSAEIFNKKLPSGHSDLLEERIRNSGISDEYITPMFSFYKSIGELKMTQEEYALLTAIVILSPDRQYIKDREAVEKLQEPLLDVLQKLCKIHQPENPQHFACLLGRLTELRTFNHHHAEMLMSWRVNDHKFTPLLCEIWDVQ
T3 sequence (P19793 1-462 partner): T1 sequence (P19793 1-462 partner)
Summary of the method: as §1

RAW264.7 cells = assay: LPS-induced cytokine release; format: cell-based, murine; conditions: then 3 ng/mL LPS 23 h; for effect on LPS-enhanced medium levels of TNFα and IL-6: 100 µM pretreatment 1 h
Summary of the method: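 RAW264.7 cells at 70–80% confluency were pretreated 1 h in serum-free medium with 0.1% DMSO, a 50 µM positive control, or test compounds. LPS (E. coli O128:B12, 3 ng/mL) was then added for 23 h. Cleared supernatants (300 g, 10 min) were assayed for IL-6 and TNFα by ELISA, normalized to cellular protein. Quadruplicates; three repeats.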

C. difficile [3] = conditions: cited from earlier work
C. difficile [4] = conditions: cited from earlier work; remark: listed apart in the source
human TGR5 [5] = target: T2, human TGR5; format: cell-based; conditions: 10 µM positive control, 293T cells -/+ TGR5 overexpression

- EC50 (human FXRα2): 9.9 µM
Compound: C[C@H](CCC(=O)N[C@H](Cc1ccc(O)cc1)C(=O)O)[C@H]1CC[C@H]2[C@@H]3[C@H](O)C[C@@H]4C[C@H](O)CC[C@]4(C)[C@H]3C[C@H](O)[C@]12C [D-TyrCA, D-Tyrosocholic acid]

- EC50 (human FXRα2): 6.8 µM
Compound: C[C@H](CCC(=O)N[C@H](Cc1ccc(O)cc1)C(=O)O)[C@H]1CC[C@H]2[C@@H]3[C@H](O)C[C@@H]4C[C@H](O)CC[C@]4(C)[C@H]3CC[C@]12C [D-TyrCDCA, D-Tyrosochenodeoxycholic acid]

- EC50 (human TGR5 [1]): 29.4 ± 0.9 µM
Compound: CC(CCC(=O)NCC(=O)O)C1CCC2C3C(O)CC4CC(O)CCC4(C)C3CCC12C (centres unmarked) [GCDCA, glycochenodeoxycholic acid]

- EC50 (human FXRα2): 46.3 µM
- affinity for FXRα2 relative to D/L-TyrCDCA (fold lower) (human FXRα2; reporter cells expressing uptake transporter): 6 fold
Compound: C[C@H](CCC(=O)N[C@@H](Cc1ccc(O)cc1)C(=O)O)[C@H]1CC[C@H]2[C@@H]3[C@H](O)C[C@@H]4C[C@H](O)CC[C@]4(C)[C@H]3C[C@H](O)[C@]12C [L-TyrCA, L-Tyrosocholic acid]

- EC50 (human FXRα2): 7.8 µM
Compound: C[C@H](CCC(=O)N[C@@H](Cc1ccc(O)cc1)C(=O)O)[C@H]1CC[C@H]2[C@@H]3[C@H](O)C[C@@H]4C[C@H](O)CC[C@]4(C)[C@H]3CC[C@]12C [L-TyrCDCA, L-Tyrosochenodeoxycholic acid]

- FXR reporter activation in mock-transfected cells (-OSTαβ) (human FXRα2; 10 µM, FXRα2/RXRα, no transporter): able to activate FXR
- FXR reporter activation (human FXRα2; 10 µM, cells overexpressing FXRα2, independent of bile salt importer): strongly activated
- FXR reporter activation (human FXRα4): strongly activated
Compound: CC[C@H]1[C@@H](O)[C@@H]2[C@H](CC[C@]3(C)[C@@H]([C@H](C)CCC(=O)O)CC[C@@H]23)[C@@]2(C)CC[C@@H](O)C[C@@H]12 [OCA, obeticholic acid, reference compound]

- EC50 (human TGR5 [1]): 277 ± 16.6 µM
Compound: C[C@H](CCC(=O)NCCS(=O)(=O)O)[C@H]1CC[C@H]2[C@@H]3[C@H](O)C[C@@H]4C[C@H](O)CC[C@]4(C)[C@H]3C[C@H](O)[C@]12C [TCA, Taurocholic acid]

The next lines start with the compound.

Compound: C[C@H](CCC(=O)NCC(=O)O)[C@H]1CC[C@H]2[C@@H]3[C@H](O)C[C@@H]4C[C@H](O)CC[C@]4(C)[C@H]3C[C@H](O)[C@]12C [GCA, glycocholic acid]
- EC50 (human TGR5 [1]): 342 ± 26.7 µM

Compound: CC(C)C[C@H](NC(=O)CC[C@@H](C)[C@H]1CC[C@H]2[C@@H]3[C@H](O)C[C@@H]4C[C@H](O)CC[C@]4(C)[C@H]3C[C@H](O)[C@]12C)C(=O)O [LeuCA, leucocholic acid]
- detection in portal blood or bile after repeated oral gavage [2]: failure to detect; also recorded: did not lead to detection
- effect on microbial composition in vitro (microbial composition): did not affect

Compound: C[C@H](CCC(=O)N[C@@H](Cc1ccccc1)C(=O)O)[C@H]1CC[C@H]2[C@@H]3[C@H](O)C[C@@H]4C[C@H](O)CC[C@]4(C)[C@H]3C[C@H](O)[C@]12C [PheCA, phenylalanocholic acid]
- effect on LPS-enhanced medium levels of TNFα and IL-6 (RAW264.7 cells): counteracted
- spore germination of C. difficile (C. difficile [3]): inhibit
- growth of C. difficile (C. difficile [4]): not inhibited
- effect on microbial composition in vitro (microbial composition): did not affect

Compound: C[C@H](CCC(=O)N[C@@H](Cc1ccccc1)C(=O)O)[C@H]1CC[C@H]2[C@@H]3[C@H](O)C[C@@H]4C[C@H](O)CC[C@]4(C)[C@H]3CC[C@]12C [PheCDCA, phenylalanochenodeoxycholic acid]
- effect on LPS-enhanced medium levels of TNFα and IL-6 (RAW264.7 cells): counteracted

Compound: C[C@H](CCC(=O)N[C@@H](Cc1ccccc1)C(=O)O)[C@H]1CC[C@H]2[C@@H]3[C@@H](O)[C@@H](O)[C@@H]4C[C@H](O)CC[C@]4(C)[C@H]3CC[C@]12C [Pheβ muricholic acid]
- spore germination of C. difficile (C. difficile [3]): inhibit

Compound: C[C@H](CCC(=O)NCCS(=O)(=O)O)[C@H]1CC[C@H]2[C@@H]3CC[C@@H]4C[C@H](O)CC[C@]4(C)[C@H]3CC[C@]12C [TLCA, taurolithocholic acid, reference compound]
- change of LPS-induced IL-6 level (RAW264.7 cells; 50 µM pretreatment 1 h): -4.6 fold
- change of LPS-induced TNFα level (RAW264.7 cells; 50 µM pretreatment 1 h): -3.6 fold

Compound: C[C@H](CCC(=O)N[C@@H](Cc1ccc(O)cc1)C(=O)O)[C@H]1CC[C@H]2[C@@H]3[C@H](O)C[C@@H]4C[C@H](O)CC[C@]4(C)[C@H]3C[C@H](O)[C@]12C [TyrCA, tyrosocholic acid]
- detection in portal blood or bile after repeated oral gavage [2]: failure to detect; also recorded: did not lead to detection
- spore germination of C. difficile (C. difficile [3]): inhibit
- growth of C. difficile (C. difficile [4]): not inhibited
- effect on microbial composition in vitro (microbial composition): did not affect

Compound: C=C[C@@]1(C)CC(=O)[C@]2(O)[C@@]3(C)[C@@H](O)CCC(C)(C)[C@@H]3[C@H](O)[C@H](OC(C)=O)[C@@]2(C)O1 [forskolin, Forskolin A]
- activation of cAMP-driven reporter (human TGR5 [5]): activated the reporter independent of TGR5 overexpression
